RGS4 act = RGS4 potentiators or activators, primary screen, cell-based, HEK293 M3R inducible RGS4, calcium flux; 0.92% of 310,000 active; B-score at 10 µM; carbachol calcium flux Fluo4; hits give low values;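 active means B-score of the integrated calcium signal more than 4 SD below the library mean, with starting fluorescence not abnormally high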;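 further: negative B-score means reduced calcium response which marks RGS4 activation or potentiation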
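Reagent: ECmax carbachol challenge; Test system: M3R-expressing HEK293 line, RGS4 induced by doxycycline; Schedule: overnight RGS4 induction, 30 min dye load 37 °C, 20 min compound RT; Detection: calcium dye Fluo4 fluorescence; Read-out: Agonist-evoked peak-minus-minimum fluorescence over baseline, integrated ratio, B score.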
RGS4 inh = RGS4 inhibitors, primary screen, cell-based, HEK293 M3R inducible RGS4, calcium flux | Fluo-4 calcium flux; hits give high values; triggered by carbachol at its EC20 | 0.45% of 310,000 active | AID 463165, 2010 | B-score at 10 µM | Regulator of G-protein signaling 4 (Homo sapiens), P49798;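 active means B-score, a plate-corrected calcium signal, over three deviations above library mean, with baseline fluorescence within five deviations of library mean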;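 further: RGS4 expression induced by doxycycline in cells with stable M3 receptor; B-score is computed from the integrated fluorescence ratio over baseline after carbachol; higher B-score means a larger calcium signal and so more RGS4 inhibition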
Target sequence (P49798 whole entry, looked up): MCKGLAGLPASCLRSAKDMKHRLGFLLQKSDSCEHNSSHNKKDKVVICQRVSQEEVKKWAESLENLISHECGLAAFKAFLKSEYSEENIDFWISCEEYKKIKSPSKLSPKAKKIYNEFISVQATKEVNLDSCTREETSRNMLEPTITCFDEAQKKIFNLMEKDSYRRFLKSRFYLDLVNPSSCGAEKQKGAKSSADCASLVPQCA
MrgX1 ag = agonists of human MrgX1 receptor, primary screen, HEK293 cells, Fluo-4 calcium flux. Fluo-4 calcium fluorescence, agonist mode; hits give high values. 0.44% of 310,000 active. B-score at 10 µM. Mas-related G-protein coupled receptor member X1 (Homo sapiens), Q96LB2. AID 588627, 2011;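 active means calcium response B-score plate-corrected fluorescence ratio at least 3 library SD, with starting fluorescence B-score inside 5 SD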
Target sequence (Q96LB2 whole entry, looked up): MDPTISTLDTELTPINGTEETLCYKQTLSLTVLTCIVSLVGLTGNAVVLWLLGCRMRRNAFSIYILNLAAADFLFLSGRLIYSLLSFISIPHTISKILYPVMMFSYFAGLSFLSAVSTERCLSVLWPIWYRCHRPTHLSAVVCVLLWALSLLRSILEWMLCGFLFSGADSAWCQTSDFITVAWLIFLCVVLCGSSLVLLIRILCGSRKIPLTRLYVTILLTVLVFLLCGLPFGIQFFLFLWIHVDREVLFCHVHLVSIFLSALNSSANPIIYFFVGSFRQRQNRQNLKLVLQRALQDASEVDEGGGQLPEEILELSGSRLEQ
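Material: MrgX1-expressing HEK293 cells; input: 15,000 cells per well; doses: test compound given as first of three sequential additions; schedule: overnight plating before 1 h dye loading; technique: Fluo-4 NW calcium-flux fluorescence, kinetic read; evaluation: baseline-normalised fluorescence change ratio, B-scored; control set: plate-wise positive and negative controls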
MrgX1 antagonist = antagonists of human MrgX1 receptor, primary screen, HEK293 cells, Fluo-4 calcium flux. BAM8-22 antagonism; hits give low values. 1.3% of 310,000 active. B-score at 10 µM. Mas-related G-protein coupled receptor member X1 (Homo sapiens), Q96LB2;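 active means calcium-response B-score plate-corrected more than 3 library SD below zero, starting fluorescence within 5 deviations, no agonist response on first addition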;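 further: peak minus trough fluorescence over baseline after final BAM8-22 challenge near maximal dose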
MrgX1 allo act = positive allosteric modulators of MrgX1, primary screen, HEK293 cells, Fluo-4 calcium flux. B-score at 10 µM. Mas-related G-protein coupled receptor member X1 (Homo sapiens), Q96LB2. FDSS; hits give high values. AID 588675, 2011. 0.63% of 310,000 active;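 active means plate-corrected calcium response at least 3 library SD above typical, normal starting fluorescence, not activating the receptor alone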;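 further: compound read alongside a low EC10 to EC30 dose of BAM8-22 agonist; peak minus trough fluorescence over baseline measured at the second addition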
MrgX1 PAM conf = MrgX1 positive allosteric modulators, duplicate retest, confirmation, HEK293 cells, Fluo-4 calcium flux; shares compounds with MrgX1 allo act; Fluo-4 calcium fluorescence, FDSS; activation (ratio percentage), % at 10 µM; 13% of 1,200 active; AID 602413, 2012;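 active means ratio at least 3 SD above the weak peptide control, stable starting fluorescence, no direct agonism earlier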;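 further: compound followed by low BAM8-22 agonist challenge near EC20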
HEK293 Ca flux = nonspecific calcium signal in parental HEK293, confirmation, counter-screen for MrgX1 antagonist project, parental HEK293 cells, Fluo-4 calcium flux | Fluo-4 calcium fluorescence, FDSS | fluorescence ratio F(max-min)/F0 at 10 µM | shares compounds with MrgX1 antagonist | 2% of 4,000 active | AID 624111, 2012;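 active means duplicate-averaged calcium fluorescence ratio at least three times the standard deviation of buffer wells, a nonspecific response in parental cells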
HEK293 Ca counter = calcium response in parental HEK293 cells, primary screen, counter-screen for MrgX1 allosteric activator project, cell-based, Fluo-4 calcium flux, duplicate. shares compounds with MrgX1 antagonist. Fluo-4 fluorescence ratio; hits give high values. fluorescence ratio F(max-min)/F0 at 10 µM. 0.4% of 4,000 active;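 active means calcium fluorescence ratio, averaged over duplicates, at least 3 SD of the buffer-well ratio, meaning a nonspecific response in receptor-free cells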;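 further: untransfected parental HEK293 lacking MrgX1 used as counterscreen for MrgX1 allosteric activators; fluorescence change taken during the second addition on a kinetic imager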
HEK293 Ca cntr2 = calcium response in parental HEK293 cells, primary screen, counter-screen for MrgX1 agonist project, cell-based, Fluo-4 calcium flux, duplicate, agonist mode. shares compounds with MrgX1 antagonist. Fluo-4 calcium fluorescence (FDSS); hits give high values. fluorescence ratio F(max-min)/F0 at 10 µM. 8.7% of 4,000 active;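 active means calcium fluorescence ratio at least three times the spread of buffer wells, meaning a non-specific response in parental cells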
Starred values were filed as active, the others as inactive; i = inactive; x = no result shown. Hits are enriched below; roughly 3.5% of the tested compounds scored in any of these assays.

SMILES	RGS4 act	RGS4 inh	MrgX1 ag	MrgX1 antagonist	MrgX1 allo act	MrgX1 PAM conf	HEK293 Ca flux	HEK293 Ca counter	HEK293 Ca cntr2
O=C(COc1ccc(Cl)cc1Cl)NCCC1=CCCCC1	i	i	i	i	16*	5.0%*	i	i	i
COc1ccc(-c2c(-c3ccc(OCC(=O)NN)cc3O)n[nH]c2C)cc1OC	i	i	i	i	i	x	x	x	x
Cc1ccc(C(=O)N/C(=C\c2cn(C)c3ccccc23)C(=O)NCCN2CCOCC2)cc1	i	i	i	i	i	x	x	x	x
O=C(COC(=O)C1CCN(c2ccc(C(F)(F)F)cn2)CC1)c1ccc(F)cc1	i	i	i	i	i	x	x	x	x
Cc1ccc(-c2nc(CSc3nc4ccccc4c(=O)n3CCO)cs2)cc1	i	i	i	i	i	x	x	x	x
COc1ccc(N/C=C/c2nc(SC)nnc2C)cc1	i	i	i	i	i	x	x	x	x
CN(Cc1ccccc1)Cc1nc2c(c(=O)n(C)c(=O)n2C)n1CCCc1ccccc1	i	i	i	i	8.1*	i	i	i	i
COc1ccc(N(CC(=O)Nc2cc([N+](=O)[O-])ccc2C)S(C)(=O)=O)cc1OC	i	i	i	i	i	x	x	x	x
CN1CCC(C2(O)c3ccccc3CSc3sccc32)CC1 (stereo not drawn)	x	x	i	i	i	x	x	x	x
COCC(C)N1CCC(n2nccc2NC(=O)CCCc2ccccc2)CC1 (stereo not drawn)	i	i	i	i	i	x	x	x	x
CCN1CCN(C(=O)C2CCN(Cc3nc(-c4cccc(Cl)c4)oc3C)CC2)CC1	i	i	i	i	i	x	x	x	x
Cc1cc(NCc2ccccn2)n2ncc(-c3ccc(Cl)cc3)c2n1	i	i	i	i	i	x	x	x	x
O=C(NCCc1ccccc1)c1ccc2c(c1)S(=O)(=O)c1ccccc1C2=O	i	i	i	i	i	x	x	x	x
COc1ccc(CNC(=O)CCN2C(=O)c3ccncc3C2=O)cc1OC	i	i	i	i	27*	13%*	i	i	i
CC1(C)CC(=O)c2sc(NS(=O)(=O)c3ccc(F)cc3)nc2C1	i	i	i	i	31*	6.6%*	i	i	i
CC1CCCC(C)N1C(=O)c1cc(-c2ccc(Cl)c(Cl)c2)on1 (stereo not drawn)	i	i	i	i	7.8*	i	i	i	i
CN(C)CCCN(C(=O)c1ccco1)c1nc2ccc(Br)cc2s1	i	i	i	i	6.5*	i	i	i	i
COC(=O)c1ccccc1S(=O)(=O)N1CCC(C(=O)OCC(=O)c2ccccc2OC)CC1	i	i	i	i	i	x	x	x	x
CC(CCc1ccc(O)cc1)NC1c2ccccc2-c2ccccc21 (stereo not drawn)	i	i	i	i	7.1*	i	i	i	i
COC(=O)c1[nH]c2ccc(C)cc2c1NC(=O)CN1CCC(C)CC1	i	i	i	i	7.8*	i	i	i	i
CC(C)n1c(CN(C)Cc2ccccc2)nc2c1c(=O)n(C)c(=O)n2C	i	i	i	i	7.8*	13%*	i	i	i
Cc1ccc2nc(SCC(=O)Nc3cc(C)on3)[nH]c2c1	i	i	i	i	i	x	x	x	x
CS(=O)(=O)N(CC(=O)N1CCN(c2cccc(Cl)c2)CC1)c1cccc(F)c1	i	i	i	i	8.2*	i	i	i	i
CCN(Cc1ccccc1)C(=O)CCc1nc(CN2CCN(C(=O)c3ccc([N+](=O)[O-])cc3)CC2)no1	i	i	i	i	i	x	x	x	x
CN(C)S(=O)(=O)c1cccc(NC(=O)c2ccc(S(=O)(=O)N3CCCCC3)cc2)c1	i	i	i	i	i	x	x	x	x
SMILES	RGS4 act	RGS4 inh	MrgX1 ag	MrgX1 antagonist	MrgX1 allo act	MrgX1 PAM conf	HEK293 Ca flux	HEK293 Ca counter	HEK293 Ca cntr2
Cc1sc2ncnc(N3CCCCC3C)c2c1C (stereo not drawn)	i	i	i	i	12*	6.3%*	i	i	i
CCOC(=O)c1c(C)[nH]c(C(=O)OCC(=O)N(C)CC(=O)Nc2ccccc2Cl)c1C	i	i	i	i	i	x	x	x	x
COc1ccc(N2CC(C(=O)Nc3cc(C)ccn3)CC2=O)cc1 (stereo not drawn)	i	i	i	i	8.1*	i	i	i	i
COc1ccc(OC)c(NC(=O)Cc2coc3ccc(C)cc23)c1	i	i	i	i	i	x	x	x	x
Cc1ccc(-c2cc(C)nc3ncnn23)cc1	i	i	i	i	8.9*	i	i	i	i
COc1ccccc1C(=O)NNC(=O)C1CCCO1 (stereo not drawn)	i	i	i	i	i	x	x	x	x
CC1Sc2ccc(Cl)cc2-c2nc(N)ncc21 (stereo not drawn)	i	i	i	i	11*	i	i	i	i
CCc1nc(N2CCN(S(C)(=O)=O)CC2)c2c3c(sc2n1)CCCC3	i	i	i	i	7.3*	i	i	i	i
COc1cccc(CNc2ccc(F)c(Cl)c2)c1O	i	i	i	i	27*	13%*	i	i	i
COc1ccc(Nc2cccc3ccccc23)cc1	i	i	i	i	21*	i	i	i	i
Cc1c(OC(C)C(=O)NCCCN2CCOCC2)ccc2c3c(c(=O)oc12)CCCC3 (stereo not drawn)	i	i	i	i	6.9*	i	i	i	i
NC(=O)COC(=O)c1cccc(S(=O)(=O)N2CCCCC2)c1	i	i	i	i	11*	i	i	i	i
